High-throughput results as filed in PubChem BioAssay.
SR-BI DiI inh = mouse SR-BI HDL lipid transfer inhibition. Q61009. ldlA[mSR-BI] CHO cells, DiI-HDL uptake fluorescence, 3 h. inhibition, % at 12.5 µM. 0.96% of 320,000 active;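 active = mean replicate inhibition of at least 70% and a set share of replicates each scoring 70 or more; inconclusive = meets just one of the two criteria; inactive = fails both criteria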;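 also: 0% = median of neutral control wells and 100% = median of positive control wells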
Target sequence (Q61009 whole entry, looked up): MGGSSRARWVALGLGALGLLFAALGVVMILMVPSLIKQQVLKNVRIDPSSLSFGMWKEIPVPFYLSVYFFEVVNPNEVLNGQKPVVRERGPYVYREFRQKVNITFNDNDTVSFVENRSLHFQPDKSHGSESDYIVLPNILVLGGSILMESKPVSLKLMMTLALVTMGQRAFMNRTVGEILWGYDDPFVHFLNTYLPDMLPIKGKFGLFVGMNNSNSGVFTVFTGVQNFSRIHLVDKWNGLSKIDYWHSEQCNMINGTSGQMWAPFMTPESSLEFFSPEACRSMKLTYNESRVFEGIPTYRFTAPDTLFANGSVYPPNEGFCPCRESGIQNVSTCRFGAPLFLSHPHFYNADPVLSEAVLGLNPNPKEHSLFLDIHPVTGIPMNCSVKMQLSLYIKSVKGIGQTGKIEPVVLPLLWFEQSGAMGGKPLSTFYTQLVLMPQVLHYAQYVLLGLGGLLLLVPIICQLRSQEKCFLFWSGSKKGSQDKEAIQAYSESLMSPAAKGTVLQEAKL
MITF TRPM1 HTS = activators of MITF-driven TRPM1 promoter activity in SK-MEL-5 cells. SK-MEL-5 TRPM1-promoter luciferase, 24 h; % of positive control, neutral wells = 0. activation, % at 12.5 µM. 0.75% of 300,000 active;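 active = mean activation of at least 80% with every replicate also reaching 80%; inconclusive = mean reaches 80% but some replicate falls short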;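 also: 0% = neutral control wells and 100% = parthenolide positive control wells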
Wnt bcat act = activators of Wnt/beta-catenin signaling; 1.2% of 300,000 active; activation, % at 9.35 µM; Wnt/beta-catenin reporter cell assay, activator, plate reader; in the data active = activation above about 30%, passing the limit was not always enough; inconclusive = no clear call, values can overlap the other calls;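 also: 0% = neutral control wells and 100% = positive control wells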
HSF-1 act = increases HSF-1 driven luciferase reporter signal; NIH3T3-HGL HSF-1 luciferase reporter, MG132, 8 h; 100% = twice DMSO control signal; activation, % at 9 µM; 1.7% of 300,000 active;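 active = mean replicate activation of at least 50% with a set share of replicates each reaching 50%; inconclusive = only one of those two conditions met; inactive = mean below 50% and too few replicates reaching it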;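 also: 0% = median of the neutral control wells and 100% = twice that signal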
SR-BI DiI-HDL act = enhances SR-BI lipid uptake from DiI-HDL | CHO ldlA[mSR-BI] cells, DiI-HDL uptake fluorescence, 3 h; 100 = double the neutral-control signal | activation, % at 12.5 µM | 0.096% of 320,000 active | AID 504775;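 active = mean replicate activation of at least 60% and every replicate at or above 60%; inconclusive = mean or all-replicate condition met, but not both; inactive = mean below 60% and not all replicates reaching 60%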;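 also: 0% = median plate neutral-control signal and 100% = twice that signal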
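Test system: SR-BI-overexpressing, LDLR-lacking CHO cells. Measured by: DiI fluorescence, bottom read. Medium: Ham's F12 with 0.5% BSA, HEPES 25 mM, pH 7.4. Timing: 3 h uptake period with compound, 37 °C.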
Active calls of the source: *; ? = inconclusive; / = no result shown; ! = not active in a repeat. The list is not random: actives were taken first. Their share in the collection is about 3.6%.

SMILES	SR-BI DiI inh	MITF TRPM1 HTS	Wnt bcat act	HSF-1 act	SR-BI DiI-HDL act
CCN(C(=O)COC(=O)/C=C/c1ccc(F)cc1)C1CCCCC1	12	2	2	/	-12
Clc1ccc(-c2nc(Cc3ccccc3)no2)cc1	-8	106*	/	40	8
CCOC(=O)Nc1sc2c(c1C#N)CCCC2	42	91*	/	38	-42
CCc1ccc(NC(=O)CN(c2ccccc2)S(=O)(=O)N(C)C)cc1	12	-5	-2	60*	-12
N/C(=N\OC(=O)c1ccc(F)cc1)c1ccccc1	-28	33	/	33	28
Cc1ccn2cc(-c3ccc(NC(=O)c4ccco4)cc3)nc2c1	39	67	46*	36	-39
Cc1ccc(CNC(=O)c2ccc(N3CCC4(CC3)CC(c3cccc(Br)c3)=NO4)c(N)c2)cc1	85*	-10	-6	-9	-85
CN(C(=S)NC(=O)/C=C/c1ccc(F)cc1)C1CCCCC1	8	-3	-1	67*	-8
COc1cc(/C=C(/C(=O)c2cccs2)c2nc3ccccc3[nH]2)cc(OC)c1O	-4	/	/	351*	4
CCN(CC)C(=O)c1nc(-c2cccc3ccccc23)no1	/	/	75*	/	/
COc1ccc(NC(=O)C/C(C)=N/NC(=O)c2cccs2)c([N+](=O)[O-])c1	-1	-4	2	70*	1
CN(C)C(=O)C[C@H]1C[C@@H]2c3cc(NC(=O)NC4CCCC4)ccc3O[C@@H]2[C@@H](CO)O1	/	/	0	/	/
CCOC(=O)Nc1ccc2c(c1)N(C(=O)CCN1CCOCC1)c1ccccc1S2=O (configuration not stated)	-10	/	-12	80*	10
Cc1ncc(CO)c(/C=N/NC(=O)c2ccc(O)cc2)c1O	36	7	-5	15	-36
Clc1ccccc1-c1nc(-c2ccccc2)n[nH]1	-7	49	64*	54*	7
CCC1CCC(NC(=O)Nc2cccc(OC)c2)CC1 (configuration not stated)	7	?	57*	62*	-7
COc1ccc(Cl)cc1-c1cc(C(=O)NCc2cccs2)[nH]n1	/	/	-1	/	/
COC(=O)[C@]12CCCCC=C1N(Cc1ccccc1)C(=O)[C@H](CC(=O)NCc1ccccc1)C2	/	/	-2	/	/
O=S1(=O)N[C@@H](Cc2ccccc2)COc2cccc(N3CCCC3)c21	/	/	-3	/	/
Brc1ccc2nc(N3CCN(c4ccccc4)CC3)sc2c1	-27	26	6	73*	27
CCOC(=O)C1CCN(C(=O)c2cc3cc(C)ccc3[nH]2)CC1	-17	/	34*	10	17
CCOC(=O)c1cc(-c2ccc(OC)cc2)nc2c1c(C)nn2CCC#N	74*	6	/	-9	-74
COc1ccc(Br)cc1CN1CCN(Cc2c[nH]c3ccccc23)CC1	-12	-7	1	55*	12
CSc1cccc(NC(=O)CCCOc2cc(=O)n(C)c3ccccc23)c1	/	/	3	/	/
CC1=Nc2ccc(C)cc2/C1=C/c1c(N)n2oc(C)cc2nc1=O	93*!	5	23	5	-66
SMILES	SR-BI DiI inh	MITF TRPM1 HTS	Wnt bcat act	HSF-1 act	SR-BI DiI-HDL act
CC(C)C(=O)N1CCC1(C)C(=O)NCc1ccc(C(C)(C)C)cc1 (configuration not stated)	/	/	-1	/	/
COc1ccc(N2C(=S)N(C(=O)c3ccccc3)C(=Nc3ccccc3)C2=Nc2ccccc2)cc1	15	/	/	34	-15
COC(=O)c1cc(C(=O)NCC2CCCCC2)cc([N+](=O)[O-])c1	26	-8	0	-2	-26
Cc1cccc(NC(=O)CN2CCc3cc4c(cc3C2)OCCCO4)c1	-222	12	-1	7	222*
COc1cccc(/C=N/NC(=S)NC2CC3CCC2C3)c1OC (configuration not stated)	9	/	-2	12	-9
Cc1ccc(S(=O)(=O)Nc2ccccc2OC(C(=O)OC(C)(C)C)C(=O)OC(C)(C)C)cc1	/	/	7	/	/
CCCCN1CC(COCc2ccccc2)Oc2cccc(Oc3ccc(F)cc3OC)c2S1(=O)=O (configuration not stated)	/	/	-3	/	/
CCOc1ccc(C2=Nc3ccccc3C(c3ccc(N4CCOCC4)cc3)=NN2)cc1	23	/	/	50	-23
O=C(CSc1nnc(-c2ccco2)n1Cc1ccccc1)c1ccccc1	-4	91*	/	13	4
Cc1ccc2[nH]c3c(c2c1)CC/C(=C/c1ccccc1)C3=O	28	/	-3	62*	-28
C[C@@H]1CCCCO[C@@H](CN(C)C(=O)Nc2ccc(C(F)(F)F)cc2)[C@@H](C)CN([C@H](C)CO)C(=O)c2cc(NS(=O)(=O)c3ccc(Cl)cc3)ccc2O1	/	/	-3	/	/
CCOc1cc(N2CCOCC2)c(OCC)cc1NC(=O)c1ccc2ccccc2n1	95*	?	2	12	-95
Cc1cc(C(=O)OCC(N)=O)c(C)n1-c1ccccc1	-15	8	3	42	15
COc1ccc(C2CC3(CC(C)(C)NC(=S)N3)Oc3cc(O)cc(C)c32)cc1 (configuration not stated)	-2	-11	-3	14	2
O=C(COC(=O)c1ccc(O)cc1O)c1ccc(Cl)cc1	-5	56	-1	61*	5
Brc1ccc(CSc2nnc3ccccn23)cc1	-3	40	9	58*	3
COc1cc(C#Cc2ccc3cc(CCO)oc(=O)c3c2)cc(OC)c1	68	144*	38*	/	-68
O=C1C=C(c2ccccc2)CO1	-1	3	-2	/	1
O=C(NCc1ccccn1)Nc1cccc(NC(=O)NCc2ccccn2)c1	10	54	12	6	-10
COc1ccc(NC(=O)C2Cc3c(-c4cccc(NC(C)=O)c4)ccnc3O2)cn1 (configuration not stated)	/	/	-1	/	/
CCCn1c(C)cc(C(=O)Cn2nnc3ccccc3c2=O)c1C	24	67	46*	47	-24
Cc1ccc([N+](=O)[O-])cc1S(=O)(=O)Nc1cccc(-c2ccc(N3CCOCC3)nn2)c1	-4	88*	14	22	4
O=C(CSC(=S)N1CCCC1)c1ccccc1	-12	51	45*	55*	/
CCOc1cc(/C=N/NC(=O)c2ccc(N(C)S(=O)(=O)c3ccccc3)cc2)ccc1OC	73*	0	-1	44	-73
COC(=O)N/N=C\c1ccc(OC/C=C/c2ccccc2)cc1	7	71	8	21	-7
C=CCN1CC(COCc2ccccc2)OCCS1(=O)=O (configuration not stated)	/	/	-2	/	/
Cc1ccc(C(=O)Nc2ncc(C)s2)s1	-8	5	20	70*	8
